Experimental data as given in ChEMBL document CHEMBL1142195, “A novel nonnucleoside analogue that inhibits human immunodeficiency virus type 1 isolates resistant to current nonnucleoside reverse transcriptase inhibitors” (Antimicrob Agents Chemother, 2007).

What was measured:
Type in all cases: functional, organism-based
[1] = test system: Human immunodeficiency virus 1; assay: Antiviral activity against HIV1 isolate with RT K103N-V108I-P225H mutation
Procedure, shortened: (§1)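 VSV-G-pseudotyped pNL4-3.Luc.R−E− molecular clones carrying the RT mutations, single-round infection of HeLa-JC53 cells (15,000/well) at MOI 0.03. Compounds serially diluted 1:4 in DMSO then in phenol red-free DMEM with 2% FBS, final DMSO 0.2%. Incubated 48 h at 37°C, 5% CO2. Luciferase read-out by chemiluminescence gives the EC50. Fold change is relative to wt virus, mean of two tests.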

[2] = test system: Human immunodeficiency virus 1; assay: Antiviral activity against HIV1 isolate with RT K103N-F227L mutation; procedure, shortened: as §1
[3] = test system: Human immunodeficiency virus 1; assay: Antiviral activity against HIV1 isolate V106I-Y188L mutant
[4] = test system: Human immunodeficiency virus 1; assay: Antiviral activity against HIV1 isolate with RT G190A mutation; procedure, shortened: as §1
[5] = test system: Human immunodeficiency virus 1; assay: Antiviral activity against HIV1 isolate with RT K103N-Y188L mutation; procedure, shortened: as §1
[6] = test system: Human immunodeficiency virus 1; assay: Antiviral activity against HIV1 isolate with RT K103N-K101Q-P225H mutation; procedure, shortened: as §1
[7] = test system: Human immunodeficiency virus 1; assay: Antiviral activity against HIV1 isolate with RT K103N-V108I-A98G mutation; procedure, shortened: as §1
[8] = test system: Human immunodeficiency virus 1; assay: Antiviral activity against HIV1 isolate with RT A98G mutation; procedure, shortened: as §1
[9] = test system: Human immunodeficiency virus 1; assay: Antiviral activity against HIV1 isolate with RT V106I mutation; procedure, shortened: as §1
[10] = test system: Human immunodeficiency virus 1; assay: Antiviral activity against HIV1 isolate with RT Y181C mutation; procedure, shortened: as §1
[11] = test system: Human immunodeficiency virus 1; assay: Antiviral activity against wild type HIV1
[12] = test system: Human immunodeficiency virus 1; assay: Antiviral activity against HIV1 isolate with RT K103N mutation; procedure, shortened: as §1
[13] = test system: Human immunodeficiency virus 1; assay: Antiviral activity against HIV1 isolate with RT K103N-Y181C mutation; procedure, shortened: as §1
[14] = test system: Human immunodeficiency virus 1; assay: Antiviral activity against HIV1 isolate with RT K103N-P225H mutation; procedure, shortened: as §1
[15] = test system: Human immunodeficiency virus 1; assay: Antiviral activity against HIV1 isolate with RT K103N-V108I mutation; procedure, shortened: as §1
[16] = test system: Human immunodeficiency virus 1; assay: Antiviral activity against HIV1 isolate with RT K103N-K101Q mutation; procedure, shortened: as §1
[17] = test system: Human immunodeficiency virus 1; assay: Antiviral activity against HIV1 isolate with RT K103N-L100I mutation; procedure, shortened: as §1
[18] = test system: Human immunodeficiency virus 1; assay: Antiviral activity against HIV1 isolate with RT G190S mutation; procedure, shortened: as §1
[19] = test system: Human immunodeficiency virus 1; assay: Antiviral activity against HIV1 isolate with RT Y188L mutation; procedure, shortened: as §1
[20] = test system: Human immunodeficiency virus 1; assay: Antiviral activity against HIV1 isolate with RT K101E mutant; procedure, shortened: as §1

O=C1Nc2ccc(Cl)cc2[C@@](C#CC2CC2)(C(F)(F)F)O1 [EFAVIRENZ]
EC50 [1]: 77.1 nM
EC50 [2]: 2.26 nM
EC50 [3]: 136 nM
EC50 [4]: 0.48 nM
EC50 [5]: > 2500 nM
EC50 [6]: 78.4 nM
EC50 [7]: 67.9 nM
EC50 [8]: 0.64 nM
EC50 [9]: 0.27 nM
EC50 [10]: 0.33 nM
EC50 [11]: 0.17 nM
EC50 [12]: 2.73 nM
EC50 [13]: 4.24 nM
EC50 [14]: 34.9 nM
EC50 [15]: 8.63 nM
EC50 [16]: 12.7 nM
EC50 [17]: 258 nM
EC50 [18]: 14.3 nM
EC50 [19]: 24.4 nM
EC50 [20]: 0.74 nM
